Measurements reported in ChEMBL document CHEMBL3232794, “Synthesis and evaluation of 2-anilinopyrimidines bearing 3-aminopropamides as potential epidermal growth factor receptor inhibitors” (Eur J Med Chem, 2014).
The source made the active and inactive calls. The rule behind the calls is not given here.

How the values were obtained:
[1] = biological target: Epidermal growth factor receptor (Homo sapiens, UniProt P00533, L858R); type: protein assay
[2] = system: A-431; assay: cells; type: functional, cell-based; conditions: Homo sapiens, A-431, 72 h
[3] = system: NCI-H1975; assay: Antiproliferative activity against human NCI-H1975 cells harboring EGFR L858R/T790M mutant after 72 hrs by MTT assay; type: functional, cell-based; conditions: NCI-H1975, 72 h
[4] = system: A549; assay: cells; type: functional, cell-based; conditions: Homo sapiens, A549, 72 h
[5] = biological target: Epidermal growth factor receptor (Homo sapiens, UniProt P00533)
[6] = cells; type: functional, cell-based; conditions: Homo sapiens, HCC827, 72 h
[7] = cells; type: functional, cell-based; conditions: Homo sapiens, BEAS-2B, 72 h
[8] = cells; type: ADME, cell-based; conditions: Homo sapiens, 16HBE14o-, 72 h
[9] = biological target: Epidermal growth factor receptor (Homo sapiens, UniProt P00533, L858R/T790M); type: protein assay
[10] = system: NCI-H1975; assay: Induction of NO production in human NCI-H1975 cells harboring EGFR L858R/T790M mutant at 100 uM incubated for 150 mins; type: functional, cell-based
Method in brief: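 H1975 or 16HBE cells (1 × 10⁶/well) exposed to 100 µM compound for 150 min, then harvested and lysed. Lysates mixed with Griess reagent for 10 min and absorbance read at 540 nm. Nitrite quantified against a […] standard curve, with diluent-treated cells as background.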

[11] = biological target: RAC-alpha serine/threonine-protein kinase (Homo sapiens) (UniProt P31749); assay: Inhibition of Akt phosphorylation in human H1975 cells harboring EGFR L858R/T790M mutant at 1 uM by Western blotting analysis; type: cell-based
Method in brief: (§1)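 Lysates (50 µg/lane) separated on 7.5% SDS-PAGE and blotted to nitrocellulose. Probed for total and phospho-EGFR (Tyr1068), Akt (Ser473) and ERK (Thr202/Tyr204) plus β-actin; HRP secondaries with ECL detection.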

[12] = system: H1975; conditions: Homo sapiens, at 1 µM
[13] = system: Epidermal growth factor receptor (Homo sapiens), P00533 [L858R,T790M]; conditions: H1975, at 1 µM
[14] = system: HCC827; assay: Antiproliferative activity against gefitinib-sensitive human HCC827 cells bearing EGFR del E746_A750 mutant at 5 uM after 72 hrs by MTT assay in presence of 1 to 20 uM haemoglobin NO scavenger; type: functional, cell-based; conditions: in the assay text read “24 hrs” for “72 hrs”
Method in brief: (§2)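 Cells pretreated 1 h with hemoglobin (0, 1, 5, 10 or 20 µM) as NO scavenger, then exposed to 5 µM test compound for 24 h; growth read by MTT assay.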

[15] = system: Epidermal growth factor receptor (Homo sapiens), P00533 [L858R,T790M]; assay: Inhibition of EGFR phosphorylation in human H1975 cells harboring EGFR L858R/T790M mutant at 0.1 uM by Western blotting analysis; type: cell-based
Method in brief: as §1

[16] = system: Epidermal growth factor receptor (Homo sapiens), P00533 [L858R,T790M]; assay: Inhibition of EGFR phosphorylation in human H1975 cells harboring EGFR L858R/T790M mutant by Western blotting analysis; type: cell-based
Method in brief: as §1

[17] = system: NCI-H1975; assay: Antiproliferative activity against human NCI-H1975 cells harboring EGFR L858R/T790M mutant at 5 uM after 72 hrs by MTT assay in presence of 1 to 20 uM haemoglobin NO scavenger; type: functional, cell-based; conditions: in the assay text read “24 hrs” for “72 hrs”
Method in brief: as §2

[18] = Chemical stability of the compound in buffer solution assessed as compound remaining at 50 uM at pH 7.4 after 24 hrs by LC-UV analysis; type: physicochemical; conditions: read-out: Stability
Method in brief: (§3)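 1 mM DMSO stocks diluted to 50 µM final (5% v/v DMSO) in prewarmed 0.01 M PBS pH 7.4 or 0.01 M borate buffer pH 9.0. Incubated at 37 °C for 24 h, mixed with equal volume acetonitrile, analysed by C18 RP-HPLC with UV detection at 281 nm; percent remaining, mean ± SD, n = 3.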

[19] = (§4) Stability of the compound in rat plasma assessed as compound remaining at 50 uM at pH 7.4 after 24 hrs by LC-UV analysis; type: ADME, cell-free; conditions: pH 7.4, read-out: Stability
Method in brief: (§5)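 Rat plasma diluted to 50% (v/v) with 0.1 M PBS pH 7.4 and spiked with compound from a DMSO stock, then incubated 24 h at 37 °C. Two volumes acetonitrile added, centrifuged (4 °C, 14,000 g, 15 min), supernatant run on RP-HPLC with UV at 281 nm; percent remaining, n = 3.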

[20] = DTT reactivity assessed as compound remaining at 50 uM after 1 hr at pH 7.4 by LC-UV analysis; type: physicochemical; conditions: read-out: Activity
Method in brief: (§6)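 Freshly prepared thiol (DTT, reduced GSH or L-cysteine; 2 mM) added to PBS pH 7.4 containing test compound, incubated 1 h at 37 °C. Remaining parent measured by HPLC-UV (C18, 281 nm); mean ± SD, n = 3.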

[21] = GSH reactivity assessed as compound remaining at 50 uM after 1 hr at pH 7.4 by LC-UV analysis; type: physicochemical; conditions: read-out: Activity
Method in brief: as §6

[22] = Chemical stability of the compound in buffer solution assessed as compound remaining at 50 uM at pH 9 after 24 hrs by LC-UV analysis; type: physicochemical
Method in brief: as §3

[23] = L-cysteine reactivity assessed as compound remaining at 50 uM after 1 hr at pH 7.4 by LC-UV analysis; type: physicochemical; conditions: read-out: Activity
Method in brief: as §6

[24] = system: Plasma; assay: as §4; type: ADME, cell-free; conditions: pH 7.4, 24 h, 50 µM, BLD = below limit of detection
Method in brief: as §5

Sequence of Epidermal growth factor receptor (Homo sapiens, UniProt P00533, L858R) (P00533 25-1210 L858R limits assumed): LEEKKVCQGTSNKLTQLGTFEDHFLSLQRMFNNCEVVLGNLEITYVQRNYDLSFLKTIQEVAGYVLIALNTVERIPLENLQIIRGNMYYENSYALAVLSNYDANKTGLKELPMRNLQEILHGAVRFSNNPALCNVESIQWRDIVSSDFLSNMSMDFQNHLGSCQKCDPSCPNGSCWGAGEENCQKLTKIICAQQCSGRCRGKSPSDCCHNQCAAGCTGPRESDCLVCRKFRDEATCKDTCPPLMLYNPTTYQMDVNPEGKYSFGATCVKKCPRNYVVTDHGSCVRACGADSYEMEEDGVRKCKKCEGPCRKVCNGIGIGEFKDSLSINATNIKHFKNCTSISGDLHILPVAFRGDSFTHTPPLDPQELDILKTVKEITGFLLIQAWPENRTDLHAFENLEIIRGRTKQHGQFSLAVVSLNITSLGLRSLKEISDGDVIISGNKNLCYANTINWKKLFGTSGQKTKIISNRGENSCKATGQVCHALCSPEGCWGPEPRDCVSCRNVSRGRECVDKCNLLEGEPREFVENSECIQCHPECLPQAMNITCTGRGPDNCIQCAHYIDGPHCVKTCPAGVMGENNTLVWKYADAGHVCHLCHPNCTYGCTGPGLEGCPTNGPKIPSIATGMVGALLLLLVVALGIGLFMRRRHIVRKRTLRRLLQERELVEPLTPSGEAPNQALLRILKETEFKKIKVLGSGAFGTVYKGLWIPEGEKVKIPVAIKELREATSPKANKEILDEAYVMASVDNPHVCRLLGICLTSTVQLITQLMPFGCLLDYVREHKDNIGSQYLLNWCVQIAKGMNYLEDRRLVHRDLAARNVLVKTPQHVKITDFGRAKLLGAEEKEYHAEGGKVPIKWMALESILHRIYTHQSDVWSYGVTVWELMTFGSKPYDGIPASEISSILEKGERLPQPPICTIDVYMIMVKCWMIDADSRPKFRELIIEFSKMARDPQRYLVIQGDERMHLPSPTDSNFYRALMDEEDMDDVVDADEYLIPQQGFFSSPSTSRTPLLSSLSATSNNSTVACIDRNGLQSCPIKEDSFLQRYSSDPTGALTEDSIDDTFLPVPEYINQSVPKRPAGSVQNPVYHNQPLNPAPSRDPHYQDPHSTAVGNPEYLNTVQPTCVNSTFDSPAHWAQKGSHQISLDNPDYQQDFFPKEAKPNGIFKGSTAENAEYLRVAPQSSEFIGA
Sequence of Epidermal growth factor receptor (Homo sapiens), P00533 [L858R,T790M] (P00533 whole entry T790M/L858R, looked up): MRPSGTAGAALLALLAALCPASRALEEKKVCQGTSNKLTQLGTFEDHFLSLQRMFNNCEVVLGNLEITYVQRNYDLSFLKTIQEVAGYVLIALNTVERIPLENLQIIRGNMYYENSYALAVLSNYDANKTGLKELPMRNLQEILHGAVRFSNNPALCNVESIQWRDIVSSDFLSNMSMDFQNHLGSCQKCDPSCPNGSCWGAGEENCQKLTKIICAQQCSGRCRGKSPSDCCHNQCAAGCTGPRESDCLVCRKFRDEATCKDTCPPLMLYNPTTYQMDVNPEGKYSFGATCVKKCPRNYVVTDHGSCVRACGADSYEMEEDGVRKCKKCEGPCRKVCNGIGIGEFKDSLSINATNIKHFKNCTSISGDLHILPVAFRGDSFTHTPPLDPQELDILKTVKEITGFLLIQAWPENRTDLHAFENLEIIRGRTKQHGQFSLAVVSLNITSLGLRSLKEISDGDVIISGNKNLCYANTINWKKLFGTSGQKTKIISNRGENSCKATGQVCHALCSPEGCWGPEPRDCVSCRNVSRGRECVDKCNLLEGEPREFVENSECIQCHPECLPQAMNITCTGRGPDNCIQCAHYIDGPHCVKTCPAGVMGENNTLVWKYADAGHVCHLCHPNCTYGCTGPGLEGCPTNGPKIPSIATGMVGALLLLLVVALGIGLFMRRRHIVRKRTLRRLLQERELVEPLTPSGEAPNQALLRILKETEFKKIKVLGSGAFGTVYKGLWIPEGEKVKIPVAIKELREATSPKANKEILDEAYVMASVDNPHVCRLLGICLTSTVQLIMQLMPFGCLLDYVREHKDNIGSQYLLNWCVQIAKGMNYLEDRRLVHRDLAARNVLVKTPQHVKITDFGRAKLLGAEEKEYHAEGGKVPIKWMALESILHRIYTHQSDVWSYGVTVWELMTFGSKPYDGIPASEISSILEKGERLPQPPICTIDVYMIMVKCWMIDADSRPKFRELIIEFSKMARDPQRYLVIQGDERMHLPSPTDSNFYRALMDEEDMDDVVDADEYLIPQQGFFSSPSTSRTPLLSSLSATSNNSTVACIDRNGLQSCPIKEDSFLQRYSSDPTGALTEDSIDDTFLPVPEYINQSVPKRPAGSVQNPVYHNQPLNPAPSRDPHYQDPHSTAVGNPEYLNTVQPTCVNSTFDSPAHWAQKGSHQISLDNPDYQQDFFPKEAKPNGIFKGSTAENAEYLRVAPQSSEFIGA
Sequence of Epidermal growth factor receptor (Homo sapiens, UniProt P00533) (P00533 whole entry): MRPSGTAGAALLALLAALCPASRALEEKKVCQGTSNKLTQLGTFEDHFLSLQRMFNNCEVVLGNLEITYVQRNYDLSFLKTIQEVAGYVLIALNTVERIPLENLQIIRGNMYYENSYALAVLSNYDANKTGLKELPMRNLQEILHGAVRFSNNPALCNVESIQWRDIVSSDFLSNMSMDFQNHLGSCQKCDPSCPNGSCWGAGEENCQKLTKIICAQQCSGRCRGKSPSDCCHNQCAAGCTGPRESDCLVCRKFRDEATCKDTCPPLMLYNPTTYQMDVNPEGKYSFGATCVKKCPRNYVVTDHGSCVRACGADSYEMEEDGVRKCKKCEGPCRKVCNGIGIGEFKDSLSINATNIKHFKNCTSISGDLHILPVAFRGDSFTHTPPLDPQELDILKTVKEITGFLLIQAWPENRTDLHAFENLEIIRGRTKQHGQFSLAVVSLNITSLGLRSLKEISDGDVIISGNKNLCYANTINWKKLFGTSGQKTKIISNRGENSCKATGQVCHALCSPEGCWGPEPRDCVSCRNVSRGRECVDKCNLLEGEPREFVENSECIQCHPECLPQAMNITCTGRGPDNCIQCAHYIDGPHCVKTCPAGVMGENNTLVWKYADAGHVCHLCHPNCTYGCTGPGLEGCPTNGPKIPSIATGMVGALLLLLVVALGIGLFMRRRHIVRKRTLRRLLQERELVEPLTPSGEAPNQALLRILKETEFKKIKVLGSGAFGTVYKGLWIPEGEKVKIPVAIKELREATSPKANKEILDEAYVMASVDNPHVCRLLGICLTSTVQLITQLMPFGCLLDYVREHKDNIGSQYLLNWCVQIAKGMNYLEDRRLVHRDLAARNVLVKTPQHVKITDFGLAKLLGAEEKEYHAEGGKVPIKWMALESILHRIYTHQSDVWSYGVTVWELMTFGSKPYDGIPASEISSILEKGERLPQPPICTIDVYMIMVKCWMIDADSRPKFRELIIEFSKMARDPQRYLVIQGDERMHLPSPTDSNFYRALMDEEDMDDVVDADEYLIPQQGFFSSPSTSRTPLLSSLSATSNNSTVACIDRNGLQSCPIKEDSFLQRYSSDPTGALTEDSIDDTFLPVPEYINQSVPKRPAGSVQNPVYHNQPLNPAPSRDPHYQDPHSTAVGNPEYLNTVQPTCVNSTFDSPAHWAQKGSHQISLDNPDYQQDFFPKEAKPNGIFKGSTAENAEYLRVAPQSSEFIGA
Sequence of Epidermal growth factor receptor (Homo sapiens, UniProt P00533, L858R/T790M) (P00533 25-1210 T790M/L858R limits assumed): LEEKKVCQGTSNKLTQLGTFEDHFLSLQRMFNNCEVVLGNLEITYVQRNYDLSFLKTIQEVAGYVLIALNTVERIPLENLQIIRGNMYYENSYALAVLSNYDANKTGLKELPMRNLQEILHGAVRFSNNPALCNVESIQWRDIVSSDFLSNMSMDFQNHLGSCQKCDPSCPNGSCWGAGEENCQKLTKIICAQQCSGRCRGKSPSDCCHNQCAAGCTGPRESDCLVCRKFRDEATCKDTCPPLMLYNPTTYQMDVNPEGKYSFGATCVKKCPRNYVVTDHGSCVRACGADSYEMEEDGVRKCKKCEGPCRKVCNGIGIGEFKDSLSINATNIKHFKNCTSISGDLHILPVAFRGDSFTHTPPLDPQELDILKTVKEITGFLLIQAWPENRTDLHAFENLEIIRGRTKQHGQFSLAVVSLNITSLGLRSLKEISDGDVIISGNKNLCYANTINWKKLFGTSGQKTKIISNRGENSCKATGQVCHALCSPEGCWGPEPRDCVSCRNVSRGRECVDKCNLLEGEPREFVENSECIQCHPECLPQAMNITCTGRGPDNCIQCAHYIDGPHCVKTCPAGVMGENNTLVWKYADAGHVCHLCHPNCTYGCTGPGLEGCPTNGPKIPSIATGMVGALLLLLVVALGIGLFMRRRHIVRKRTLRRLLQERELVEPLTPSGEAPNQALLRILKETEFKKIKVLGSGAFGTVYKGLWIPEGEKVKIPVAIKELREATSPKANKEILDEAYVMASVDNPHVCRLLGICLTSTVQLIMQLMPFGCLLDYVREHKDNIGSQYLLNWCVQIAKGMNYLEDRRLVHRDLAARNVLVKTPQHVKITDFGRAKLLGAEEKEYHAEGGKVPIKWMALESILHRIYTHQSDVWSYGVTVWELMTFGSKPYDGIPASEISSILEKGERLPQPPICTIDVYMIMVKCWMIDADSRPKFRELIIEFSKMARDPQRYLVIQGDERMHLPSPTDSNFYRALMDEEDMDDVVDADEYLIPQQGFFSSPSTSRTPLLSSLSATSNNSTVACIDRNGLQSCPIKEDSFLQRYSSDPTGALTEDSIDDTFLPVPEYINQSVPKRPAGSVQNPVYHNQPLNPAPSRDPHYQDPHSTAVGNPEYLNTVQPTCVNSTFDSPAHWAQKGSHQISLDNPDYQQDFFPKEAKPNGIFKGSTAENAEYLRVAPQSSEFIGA

IC50 [1] | IC50 [2] | IC50 [3] | IC50 [4] | IC50 [5] | IC50 [6] | IC50 [7] | IC50 [8] | IC50 [9] | SMILES | other results
804 nM | 545 nM | 156 nM | 923 nM | 638 nM | 266 nM | 615 nM | 1140 nM | 184 nM | COc1cc(N2CCN(C)CC2)ccc1Nc1ncc(Cl)c(Oc2cccc(NC(=O)CCN(C)C)c2)n1 | 
 |  |  |  |  |  |  |  |  | COc1cc2ncnc(Nc3ccc(F)c(Cl)c3)c2cc1OCCCN1CCOCC1 | Activity [10]: Active; inhibition [11]: inactive
4530 nM | 410 nM | 178 nM | 1120 nM | 10000 nM | 337 nM | 365 nM | 970 nM | 2180 nM | COc1cc(N2CCN(C)CC2)ccc1Nc1ncc(Cl)c(Oc2cccc(NC(=O)CCN3CCCCC3)c2)n1 | 
818 nM | 291 nM | 166 nM | 1000 nM | 877 nM | 249 nM | 433 nM | 620 nM | 181 nM | CCN(CC)CCC(=O)Nc1cccc(Oc2nc(Nc3ccc(N4CCN(C)CC4)cc3OC)ncc2Cl)c1 | 
427 nM | 804 nM | 268 nM | 1210 nM | 525 nM | 210 nM | 1890 nM | 1130 nM | 88 nM | COc1cc(N2CCN(C)CC2)ccc1Nc1ncc(Cl)c(Oc2cccc(NC(=O)CCN3CCCC3)c2)n1 | 
262 nM | 4470 nM | 108 nM | 8250 nM | 201 nM | 130 nM | 3370 nM | 2880 nM | 263 nM | COc1cc(N2CCN(C)CC2)ccc1Nc1ncc(Cl)c(Oc2cccc(NC(=O)CCN3CCN(CCOc4no[n+]([O-])c4S(=O)(=O)c4ccccc4)CC3)c2)n1 | inhibition [12]: Active; Activity [10]: Active; inhibition [11]: Active; inhibition [13]: Active; inhibition [14]: inactive; inhibition [15]: Active; inhibition [16]: Dose-dependent effect; inhibition [17]: inactive
5870 nM | 632 nM | 931 nM | 2820 nM | 2390 nM | 799 nM | 1660 nM | 2060 nM | 2420 nM | COc1cc(N2CCN(C)CC2)ccc1Nc1ncc(Cl)c(Oc2cccc(NC(=O)CCN3CCN(CCO)CC3)c2)n1 | remaining at 24 h, 50 µM [18]: 99.5%; remaining at 24 h, 50 µM [19]: 105%; remaining at 1 h, 50 µM [20]: 101%; remaining at 1 h, 50 µM [21]: 100%; remaining at 24 h, 50 µM ([22]; buffer solution, pH 9, read-out: Stability): 81.4%; remaining at 1 h, 50 µM [23]: 101%
10000 nM | 548 nM | 1040 nM | 1030 nM | 7440 nM | 1500 nM | 412 nM | 1750 nM | 4710 nM | COc1cc(N2CCN(C)CC2)ccc1Nc1ncc(Cl)c(Oc2cccc(NC(=O)CCN3CCN(C)CC3)c2)n1 | 
2380 nM | 4530 nM | 1600 nM | 5280 nM | 698 nM | 883 nM | 5780 nM | 3700 nM | 537 nM | CCOC(=O)N1CCN(CCC(=O)Nc2cccc(Oc3nc(Nc4ccc(N5CCN(C)CC5)cc4OC)ncc3Cl)c2)CC1 | 
 |  | 46 nM |  |  | 8 nM |  |  |  | C=CC(=O)Nc1cccc(Oc2nc(Nc3ccc(N4CCN(C)CC4)cc3OC)ncc2Cl)c1 | remaining at 24 h, 50 µM [18]: 101%; Stability [24]: BLD; remaining at 1 h, 50 µM [20]: 11.3%; remaining at 1 h, 50 µM [21]: 73.5%; Stability ([22]; buffer, pH 9, 24 h, 50 µM, BLD = below limit of detection): BLD; remaining at 1 h, 50 µM [23]: 12.2%
> 10000 nM | 3910 nM | 1020 nM | 2620 nM | > 10000 nM | 899 nM | 2270 nM | 3600 nM | > 10000 nM | COc1cc(N2CCN(C)CC2)ccc1Nc1ncc(Cl)c(Oc2cccc(NC(=O)CCN3CCOCC3)c2)n1 | 
